Each structure is given as a SMILES string. In brackets after ≈: the same amount, converted by molar mass. Activity calls are given as the source filed them.

The results in this text go back to ChEMBL document CHEMBL3576792, “Enhancement of antibiotic activity against multidrug-resistant bacteria by the efflux pump inhibitor 3,4-dibromopyrrole-2,5-dione isolated from a Pseudoalteromonas sp” (J Nat Prod, 2015).

The test system of assay [1] is Escherichia coli. Nature of the assay: Potentiation of piperacillin-induced antibacterial activity Escherichia coli AG102 overexpressing AcrAB-TolC assessed as piperacillin MIC by p-iodonitrotetrazolium chloride colorimetric assay. The assay is classed as functional. The method, boiled down:
(§1)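 Checkerboard microdilution in Mueller-Hinton broth: two-fold dilutions of antibiotic crossed with dilutions of test compound above, at and below their MICs. Growth was read by INT colorimetric assay, with MIC as the lowest concentration showing no visible growth. FICs and FIC index were derived from these MICs. ΔBC/pABM and ΔBC/pXYM strains were grown with 100 μg/mL ampicillin and 1 mM IPTG.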

Assay [2] deals with Escherichia coli. Nature of the assay: Effect on intracellular H33342 accumulation in Escherichia coli AG100A delta acrAB mutant at 4 ug/ml after 60 mins by accumulation assay. The assay is classed as functional. The method, boiled down:
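AG100 (wild-type K-12) or AG100A (ΔacrAB) grown in Luria broth at 37 °C and 200 rpm to OD600 1.0, PBS-washed, diluted to OD600 0.3. Cells given 2.5 μM H33342 with 22 mM glucose at 37 °C for ~30 min until stable, then compound (0.06–64 μg/mL) added. Fluorescence (Ex 350/Em 460) read for 60 min, background subtracted. Final 4 time points averaged; one-way ANOVA/Dunnett vs Hoechst-only; n = 8.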

For another assay, the system named is Escherichia coli K-12. Nature of the assay: Inhibition of AcrAB-TolC pump in Escherichia coli K-12 AG100 assessed as increase in intracellular H33342 fluorescence at 4 ug/ml after 60 mins by efflux inhibition assay. The class given is cell-based. The gist of the method:
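Washed AG100 cells loaded for 60 min with 2.5 μM H33342 plus compound (no glucose, 25 °C). They were then pelleted, resuspended in ice-cold PBS and re-exposed to the same compound concentrations with or without glucose at 37 °C. Fluorescence (Ex 350/Em 460) followed for 30 min, no-glucose values subtracted, data normalized to loaded cells.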

Assay [3] deals with Escherichia coli. Description: Potentiation of piperacillin-induced antibacterial activity Escherichia coli transformed with plasmid carrying MG1655 deltaBC/pXYM by p-iodonitrotetrazolium chloride colorimetric assay. The class given is functional.
For assay [4], the system named is Escherichia coli. Nature of the assay: Potentiation of levofloxacin-induced antibacterial activity Escherichia coli transformed with plasmid carrying MG1655 deltaBC/pABM MIC by p-iodonitrotetrazolium chloride colorimetric assay. The assay is classed as functional.
Assay [5] deals with Escherichia coli. Nature of the assay: Potentiation of ciprofloxacin-induced antibacterial activity Escherichia coli AG102 overexpressing AcrAB-TolC assessed as ciprofloxacin MIC by p-iodonitrotetrazolium chloride colorimetric assay. The class given is functional. The gist of the method: as §1
For assay [6], the system named is Escherichia coli. Nature of the assay: Potentiation of piperacillin-induced antibacterial activity Escherichia coli AG102 overexpressing AcrAB-TolC by p-iodonitrotetrazolium chloride colorimetric assay. The assay is classed as functional.
Assay [7] concerns Escherichia coli. Description: Potentiation of tetracycline-induced antibacterial activity Escherichia coli transformed with plasmid carrying MG1655 deltaBC/pXYM assessed as tetracycline MIC by p-iodonitrotetrazolium chloride colorimetric assay. The class given is functional. The method, boiled down:
as §1

For assay [8], the system named is Escherichia coli. Description: Effect on intracellular H33342 accumulation in Escherichia coli AG100A after 60 mins by efflux inhibition assay. The assay is classed as functional, organism-based. The method, boiled down:
(§2)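 AG100 (wild-type K-12) or AG100A (ΔacrAB) cells were grown in Luria broth at 37 °C and 200 rpm to OD600 1.0, PBS-washed and diluted to OD600 0.3. Cells took up 2.5 μM Hoechst 33342 with 22 mM glucose at 37 °C for about 30 min, then compound (0.06–64 μg/mL) or PAβN (15.6 μg/mL) was added. Fluorescence (Ex 350/Em 460 nm) was followed for 60 min and corrected for background. The last four time points were compared to dye-only control by ANOVA with Dunnett's test, run in duplicate.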

In assay [9] the test system is Escherichia coli. Nature of the assay: Potentiation of levofloxacin-induced antibacterial activity Escherichia coli transformed with plasmid carrying MG1655 deltaBC/pXYM MIC by p-iodonitrotetrazolium chloride colorimetric assay. The assay is classed as functional.
Assay [10] deals with Escherichia coli. Nature of the assay: Potentiation of ciprofloxacin-induced antibacterial activity Escherichia coli transformed with plasmid carrying MG1655 deltaBC/pABM by p-iodonitrotetrazolium chloride colorimetric assay. The class given is functional.
Assay [11] deals with Escherichia coli. Description: Potentiation of levofloxacin-induced antibacterial activity Escherichia coli transformed with plasmid carrying MG1655 deltaBC/pXYM assessed as levofloxacin MIC by p-iodonitrotetrazolium chloride colorimetric assay. The assay is classed as functional. The method, boiled down:
as §1

Assay [12] relates to Escherichia coli. Description: Effect on intracellular H33342 accumulation in Escherichia coli AG100A delta acrAB mutant at 0.25 ug/ml after 60 mins by accumulation assay. The assay is classed as functional. The method, boiled down:
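Cells grown in Luria broth at 37 °C, 200 rpm to OD600 1.0, washed twice in PBS and diluted in glucose-free PBS to OD600 0.3. Cells were given 2.5 μM H33342 with 22 mM glucose at 37 °C for ~30 min until stable, then compound added (0.06–64 μg/mL). Fluorescence (Ex 350/Em 460 nm) was read for 60 min, background subtracted, and the final 4 min averaged (n = 8).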

Assay [13] deals with Escherichia coli. Description: Potentiation of kanamycin-induced antibacterial activity Escherichia coli transformed with plasmid carrying MG1655 deltaBC/pXYM by p-iodonitrotetrazolium chloride colorimetric assay. The class given is functional.
Assay [14] has as its system Escherichia coli. Nature of the assay: Potentiation of erythromycin-induced antibacterial activity Escherichia coli transformed with plasmid carrying MG1655 deltaBC/pABM by p-iodonitrotetrazolium chloride colorimetric assay. The assay is classed as functional.
The subject of assay [15] is Escherichia coli. Nature of the assay: Effect on intracellular H33342 accumulation in Escherichia coli AG100A delta acrAB mutant at 16 ug/ml after 60 mins by accumulation assay. The assay is classed as functional. The method, boiled down:
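Cells grown in Luria broth at 37 °C, 200 rpm to OD600 1.0, then washed twice in PBS and diluted in glucose-free PBS to OD600 0.3. H33342 was used at 2.5 μM with 22 mM glucose at 37 °C and allowed to accumulate for ~30 min. Compound was then added and fluorescence (Ex 350/Em 460 nm) followed for 60 min. Values are the mean RFU of the final 4 min, after media-plus-compound background was subtracted. Run in duplicate, n = 8.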

Assay [16] has as its system Escherichia coli. Description: Potentiation of kanamycin-induced antibacterial activity Escherichia coli AG102 overexpressing AcrAB-TolC assessed as kanamycin MIC by p-iodonitrotetrazolium chloride colorimetric assay. The class given is functional. The gist of the method:
as §1

The test system of assay [17] is Escherichia coli. Nature of the assay: Inhibition of AcrAB-TolC pump in Escherichia coli AG100 assessed as increase in intracellular H33342 fluorescence at >= 1 ug/ml after 60 mins by efflux inhibition assay. The class given is cell-based. The gist of the method:
as §2

The test system of assay [18] is Escherichia coli. Nature of the assay: Antibacterial activity against Escherichia coli transformed with plasmid carrying MG1655 deltaBC/pABM by p-iodonitrotetrazolium chloride colorimetric assay. The assay is classed as functional. The method, boiled down:
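Two-fold broth microdilution in Mueller-Hinton broth, read by p-iodonitrotetrazolium chloride colorimetric assay. MIC is the lowest concentration giving no visible growth. MG1655 ΔacrB ΔtolC strains carrying pABM or pXYM were always cultured with 100 μg/mL ampicillin and 1 mM IPTG. Medium, inoculum and 1% DMSO (final) served as negative control.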

Assay [19] relates to Escherichia coli. Nature of the assay: Potentiation of tetracycline-induced antibacterial activity Escherichia coli AG102 overexpressing AcrAB-TolC by p-iodonitrotetrazolium chloride colorimetric assay. The class given is functional.
In assay [20] the test system is Escherichia coli. Nature of the assay: Potentiation of chloramphenicol-induced antibacterial activity Escherichia coli AG102 overexpressing AcrAB-TolC by p-iodonitrotetrazolium chloride colorimetric assay. The class given is functional.
The subject of assay [21] is Escherichia coli. Description: Potentiation of oxacillin-induced antibacterial activity Escherichia coli transformed with plasmid carrying MG1655 deltaBC/pABM by p-iodonitrotetrazolium chloride colorimetric assay. The class given is functional, organism-based. The method, boiled down:
as §1

The subject of assay [22] is Escherichia coli. Nature of the assay: Potentiation of erythromycin-induced antibacterial activity Escherichia coli transformed with plasmid carrying MG1655 deltaBC/pABM assessed as erythromycin MIC by p-iodonitrotetrazolium chloride colorimetric assay. The class given is functional. The method, boiled down: as §1

Regarding `O=C1NC(=O)C(Br)=C1Br`, the MIC – broadly, the smallest concentration in the dilution series that meets the test's criterion for growth inhibition – in the assay with Escherichia coli [1] was found to be 32 µg/mL; in the assay on Escherichia coli [5] it was 2 µg/mL; with Escherichia coli [7], 8 µg/mL; in the assay on Escherichia coli [11], 32 µg/mL; in the assay with Escherichia coli [16] it was 2 µg/mL; in the assay on Escherichia coli [18] it was 256 µg/mL (≈ 1000 µM). For the same molecule, in the assay with Escherichia coli [22], the minimum inhibitory concentration (MIC) is 64 µg/mL. For the same molecule, the RFU was 1200 in the assay on Escherichia coli [2], -101 in the assay with Escherichia coli K-12, 1000 with Escherichia coli [12] and 1100 in the assay on Escherichia coli [15]. The “fractional inhibitory concentration index (FICI)” value in the assay on Escherichia coli [3] worked out at 0.52; in the assay with Escherichia coli [4] it was 0.75; in the assay on Escherichia coli [6], 0.75; in the assay on Escherichia coli [9] it was 0.19; in the assay on Escherichia coli [10], 0.75; with Escherichia coli [13], 0.75. Further, the figures for the “fractional inhibitory concentration index (FICI)” value in the assay with Escherichia coli [14], in the assay with Escherichia coli [19] and with Escherichia coli [20] were 0.19, 0.31 and 0.5, respectively. Besides, the inhibition result with Escherichia coli [8] was “inactive”. For the same molecule, the inhibition entry in the assay with Escherichia coli [17] is “Active”. Further, the “fractional inhibitory concentration index (FICI)” value in the assay on Escherichia coli [21] was “inactive”.
